Columns and labels:
[1] = biological target: Histamine H2 receptor (Cavia porcellus) (UniProt P47747); conditions: Cardiac atrium
[2] = biological target: T1, Histamine H2 receptor (Cavia porcellus, UniProt P47747); assay: Antagonistic activity against H2 receptor in guinea pig was evaluated; assay type: functional; conditions: read-out: pA2 (converted)
Method in brief: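 Guinea pig atrium under 400-mg tension with propranolol (0.5 μM). Histamine concentrations giving half-maximal response measured with and without several antagonist concentrations (B). K_B = B/(x − 1), x being the concentration ratio; pA2 = −log K_B.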

[3] = biological target: T1, Histamine H2 receptor; assay: Antagonistic activity against H2 receptor in guinea pig.; assay type: functional; conditions: read-out: pA2 (converted)
[4] = biological target: Histamine H2 receptor (Cavia porcellus) (UniProt P47747); assay: Percent maximum response against histamine H2 receptor in guinea pig atrium was evaluated; assay type: tissue-based; conditions: Cardiac atrium
Method in brief: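 Isolated guinea pig atrium under 400-mg tension with propranolol (0.5 μM). Complete cumulative dose-response curves to histamine and test agonist, up to 781 μM, used to find the maximum response obtainable, expressed relative to histamine.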

[5] = biological target: Histamine H2 receptor (Cavia porcellus) (UniProt P47747); assay: Agonistic activity against histamine H2 receptor in guinea pig atrium (potency relative to histamine =1); assay type: functional, tissue-based; conditions: Cardiac atrium
Method in brief: (§1)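 Isolated guinea pig atrium, muscle under 400-mg tension, propranolol (0.5 μM) present. Agonist tested up to 781 μM (0.1% histamine) by cumulative dose-response curves. Potency relative to histamine taken from concentrations giving 50% of maximal response; selected compounds by 2 + 2 Latin square parallel-line assay against histamine.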

[6] = biological target: Histamine H2 receptor (Cavia porcellus) (UniProt P47747); assay: Agonistic activity against histamine H2 receptor in guinea pig atrium(potency relative to histamine =1); assay type: functional, tissue-based; conditions: Cardiac atrium
Method in brief: as §1

Sequence of Histamine H2 receptor (Cavia porcellus) (P47747 whole entry): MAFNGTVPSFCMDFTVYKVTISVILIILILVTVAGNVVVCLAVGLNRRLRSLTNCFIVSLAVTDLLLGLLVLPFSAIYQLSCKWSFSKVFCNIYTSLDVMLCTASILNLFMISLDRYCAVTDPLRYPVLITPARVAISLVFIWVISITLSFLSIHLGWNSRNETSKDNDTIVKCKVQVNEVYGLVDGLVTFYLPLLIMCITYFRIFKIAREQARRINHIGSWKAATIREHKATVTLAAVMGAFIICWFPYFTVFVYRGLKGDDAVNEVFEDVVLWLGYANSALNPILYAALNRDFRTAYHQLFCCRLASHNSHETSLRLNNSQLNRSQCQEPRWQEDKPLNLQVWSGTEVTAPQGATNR
T1 sequence (P47747 whole entry): as above

## C/[S+]=C(/NCCCc1c[nH]cn1)NCCSCc1[nH]cnc1C
[1]
  Potency: 0.01
[2]
  Kb: 17.8 µM

## Cc1[nH]cnc1CSCC/N=C(\N)SCCCc1c[nH]cn1
[3]
  Kb: 3.31 µM

## CC1=NN(c2ccc([N+](=O)[O-])cc2)C(=O)C1[N+](=O)[O-].Cc1[nH]cnc1CSCC/N=C(\N)NCCCc1cn(C)cn1
[3]
  Kb: 1.58 µM
[4]
  Max response: 11%
[5]
  Potency: 0.007

## Cc1nc[nH]c1CSCCNC(=S)NCCCc1cnc[nH]1
[3]
  Kb: 1.2 µM

## CC1=NN(c2ccc([N+](=O)[O-])cc2)C(=O)C1[N+](=O)[O-].CN/C(=N\CCCc1c[nH]cn1)NCCSCc1[nH]cnc1C
[6]
  Potency: 0.062
[4]
  Max response: 91%

## C/N=C(\N)NCCCc1c[nH]cn1
[3]
  Kb: 12.6 µM
[4]
  Max response: 62%
[5]
  Potency: 0.2

## N=C(NCCCc1c[nH]cn1)NCCCc1nccs1
[4]
  Max response: 87%
[5]
  Potency: 26.6

## CC1=NN(c2ccc([N+](=O)[O-])cc2)C(=O)C1[N+](=O)[O-].N=C(NCCCc1c[nH]cn1)NCCCc1c[nH]cn1
[4]
  Max response: 100%
[5]
  Potency: 4.83

## Cc1[nH]cnc1CSCCNC(=N)NCCSCc1nc[nH]c1C
[3]
  Kb: 0.214 µM

## N=C(NCCCc1c[nH]cn1)NCCSCc1nccs1
[4]
  Max response: 91%
[5]
  Potency: 24.4

## Cc1[nH]cnc1CSCC/N=C(\NC#N)NCCCc1c[nH]cn1
[3]
  Kb: 0.575 µM

## CSC(=N)NCCCc1c[nH]cn1
[3]
  Kb: 25.1 µM
[4]
  Max response: 23%
[5]
  Potency: 0.1

## C/N=C(\N)NCCCc1nccs1
[3]
  Kb: 63.1 µM

## Cc1[nH]cnc1CSCCNC(=N)NCCCc1c[nH]cn1
[4]
  Max response: 98.7%
[5]
  Potency: 48.1

## C/N=C(\N)NCCc1c[nH]cn1
[3]
  Kb: > 501 µM
[6]
  Potency: 0.01
[4]
  Max response: 62%

## N=C(NCCCc1c[nH]cn1)NCCSCc1c[nH]cn1
[4]
  Max response: 95%
[5]
  Potency: 5.38

## N=C(NCCCCc1c[nH]cn1)NCCCc1c[nH]cn1
[4]
  Max response: 85.5%
[5]
  Potency: 12.3

## CC1=NN(c2ccc([N+](=O)[O-])cc2)C(=O)C1[N+](=O)[O-].Cc1[nH]cnc1CSCC/N=C(\N)NCCc1c[nH]cn1
[4]
  Max response: 100%
[5]
  Potency: 1.93

## C/N=C(\N)NCCSCc1[nH]cnc1C
[3]
  Kb: 16.2 µM

## Cc1[nH]cnc1CSCC/N=C(\N)NCCCCc1c[nH]cn1
[3]
  Kb: 1.15 µM
[4]
  Max response: 20%
[5]
  Potency: 0.83

## CSC(=N)NCCSCc1[nH]cnc1C
[3]
  Kb: 6.92 µM

## C/N=C(\N)NCCCCc1c[nH]cn1
[3]
  Kb: 100 µM
[4]
  Max response: 46%
[5]
  Potency: 0.074

## Cc1nc[nH]c1CSCCNC(=O)NCCCc1cnc[nH]1
[3]
  Kb: 6.31 µM

## C/N=C(\N)NCCSCc1c[nH]cn1
[3]
  Kb: 41.7 µM
